{
  "source": "ChEMBL document CHEMBL3856239",
  "about": "“Synthesis and Antiobesity Properties of 6-(4-Chlorophenyl)-3-(4-((3,3-difluoro-1-hydroxycyclobutyl)methoxy)-3-methoxyphenyl)thieno[3,2-d]pyrimidin-4(3H)-one (BMS-814580): A Highly Efficacious Melanin Concentrating Hormone Receptor 1 (MCHR1) Inhibitor” (J Med Chem, 2016)",
  "key": {"Rattus norvegicus [1]": {"system": "Rattus norvegicus", "test": "Toxicity in rat assessed as hepatobiliary lesions up to 100 mg/kg administered for 30 days", "format": "organism-based", "details": "in vivo, 720 h", "in_short": "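Rats dosed daily with the phosphate prodrug for 30 days at up to 100 mg/kg; hepatobiliary lesions examined.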"}, "Rattus norvegicus [2]": {"system": "Rattus norvegicus", "test": "Antiobesity activity in once daily orally dosed DIO Sprague-Dawley rat model assessed as reduction in caloric measured after 28 days relative to vehicle control", "format": "functional, organism-based", "in_short": "(§1)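 Obese male SD rats on diet-induced obesity, 8/group, dosed orally once daily for 28 days with phosphate prodrug (0.03–3 mg/kg parent) in 14% propylene glycol/1% Tween/85% water; rimonabant 10 mg/kg control; pair-fed groups matched to 1 and 3 mg/kg intake; body weight and food measured daily, % change versus vehicle.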"}, "[3]": {"test": "Plasma concentration in DIO Sprague-Dawley rat assessed as parent compound level at 3 mg/kg, po for 28 days measured after 2 hrs", "format": "ADME, organism-based", "in_short": "(§2)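 Obese male DIO SD rats, 8/group, dosed orally once daily for 28 days with phosphate prodrug at 0.03–3 mg/kg. Vehicle 14% propylene glycol/1% Tween/85% water. Body weight and food intake recorded daily. Parent plasma levels at 2 and 24 h; prodrug detection limit <2 nM. Histopathology for biliary toxicity at study end.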"}, "Rattus norvegicus [4]": {"system": "Rattus norvegicus", "test": "Antiobesity activity in DIO Sprague-Dawley rat model assessed as reduction in body weight at 3 mg/kg, po qd for 28 days relative to vehicle control", "format": "functional", "parameters": "scale not given: the % may be the effect or the level left", "in_short": "as §1"}, "Rattus norvegicus [5]": {"system": "Rattus norvegicus", "test": "Antiobesity activity in DIO Sprague-Dawley rat model assessed as reduction in caloric intake at 3 mg/kg, po qd for 28 days relative to vehicle control", "format": "functional", "parameters": "scale not given: the % may be the effect or the level left", "in_short": "as §1"}, "[6]": {"test": "Tmax in dog at 10 mg/kg, po", "format": "ADME, organism-based, Canis lupus familiaris", "details": "in vivo", "in_short": "(§3)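 Full PK in rat, dog and cynomolgus monkey. Oral arm: phosphate prodrug at 10 mg/kg parent-equivalent in Methocel:Tween80:water (0.5:0.1:99.4). Intravenous arm: parent at 1 mg/kg in PEG400:DMAC:water (70:5:25). n = 3 per species; individual Tmax values reported for dog and monkey.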"}, "[7]": {"test": "Cmax in cynomolgus monkey at 10 mg/kg, po", "format": "ADME, organism-based, Macaca fascicularis", "parameters": "dose 10 mg/kg, route oral", "details": "in vivo", "in_short": "(§4)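 Rats, dogs and cynomolgus monkeys, n = 3: parent 1 mg/kg i.v. in PEG400:DMAC:water (70:5:25), or phosphate prodrug 10 mg/kg oral in Methocel:Tween80:water (0.5:0.1:99.4); plasma parent compound, Cmax, Tmax, AUC0-∞, half-life, clearance, Vss and bioavailability derived.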"}, "[8]": {"target": "Melanin-concentrating hormone receptor 1 (Homo sapiens, UniProt Q99705)", "sequence (Q99705 whole entry)": "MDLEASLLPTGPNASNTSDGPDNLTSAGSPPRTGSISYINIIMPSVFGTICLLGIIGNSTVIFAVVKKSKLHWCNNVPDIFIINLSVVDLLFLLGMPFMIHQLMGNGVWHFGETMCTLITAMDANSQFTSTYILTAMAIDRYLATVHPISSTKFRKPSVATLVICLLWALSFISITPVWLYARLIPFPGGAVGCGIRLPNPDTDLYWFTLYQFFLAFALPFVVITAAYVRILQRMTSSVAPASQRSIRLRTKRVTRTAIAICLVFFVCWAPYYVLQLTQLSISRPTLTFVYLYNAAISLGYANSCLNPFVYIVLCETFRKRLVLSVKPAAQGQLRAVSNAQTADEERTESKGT", "test": "Binding affinity to MCHR1 (unknown origin)"}, "[9]": {"test": "AUC in dog at 10 mg/kg, po", "format": "ADME, organism-based, Canis lupus familiaris", "details": "in vivo", "in_short": "as §4"}, "Rattus norvegicus [10]": {"system": "Rattus norvegicus", "test": "Antiobesity activity in DIO Sprague-Dawley rat model assessed as reduction in caloric intake at 0.03 mg/kg, po qd for 28 days relative to vehicle control", "format": "functional", "parameters": "scale not given: the % may be the effect or the level left", "in_short": "as §1"}, "[11]": {"test": "Protein binding in dog plasma assessed as unbound fraction", "format": "ADME, cell-free, Canis lupus familiaris", "in_short": "(§5)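 Plasma protein binding reported as % free drug in rat, DIO rat, dog, cynomolgus monkey, rabbit and human plasma.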"}, "Rattus norvegicus [12]": {"system": "Rattus norvegicus", "test": "Antiobesity activity in DIO Sprague-Dawley rat model assessed as reduction in caloric intake at 0.1 mg/kg, po qd for 28 days relative to vehicle control", "format": "functional", "parameters": "scale not given: the % may be the effect or the level left", "in_short": "as §1"}, "Rattus norvegicus [13]": {"system": "Rattus norvegicus", "test": "Antiobesity activity in DIO Sprague-Dawley rat model assessed as reduction in body weight at 0.03 mg/kg, po qd for 28 days relative to vehicle control", "format": "functional", "parameters": "scale not given: the % may be the effect or the level left", "in_short": "as §1"}, "[14]": {"test": "Protein binding in DIO rat plasma assessed as unbound fraction", "format": "ADME, cell-free", "in_short": "as §5"}, "[15]": {"test": "Protein binding in cynomolgus monkey plasma assessed as unbound fraction", "format": "ADME, cell-free, Macaca fascicularis", "in_short": "as §5"}, "Rattus norvegicus [16]": {"system": "Rattus norvegicus", "test": "Antiobesity activity in DIO Sprague-Dawley rat model assessed as reduction in caloric intake at 1 mg/kg, po qd for 28 days relative to vehicle control", "format": "functional", "parameters": "scale not given: the % may be the effect or the level left", "in_short": "as §1"}, "[17]": {"test": "Solubility of the compound in phosphate buffer at pH 6.4", "format": "physicochemical", "in_short": "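Solubility of parent compounds and prodrugs measured in 50 mM phosphate buffer, pH 6.4.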"}, "[18]": {"test": "Oral bioavailability in rat at 10 mg/kg", "format": "ADME, organism-based", "details": "in vivo", "in_short": "as §3"}, "[19]": {"test": "Oral bioavailability in cynomolgus monkey at 10 mg/kg", "format": "ADME, organism-based, Macaca fascicularis", "details": "in vivo", "in_short": "as §3"}, "[20]": {"test": "Plasma concentration in DIO Sprague-Dawley rat assessed as parent compound level at 0.3 mg/kg, po for 28 days measured after 24 hrs", "format": "ADME, organism-based", "in_short": "as §2"}, "[21]": {"test": "Plasma concentration in DIO Sprague-Dawley rat assessed as parent compound level at 0.3 mg/kg, po for 28 days measured after 2 hrs", "format": "ADME, organism-based", "in_short": "as §2"}, "[22]": {"test": "AUC in cynomolgus monkey at 10 mg/kg, po", "format": "ADME, organism-based, Macaca fascicularis", "details": "in vivo", "in_short": "as §4"}, "[23]": {"test": "Cmax in dog at 10 mg/kg, po", "format": "ADME, organism-based, Canis lupus familiaris", "parameters": "dose 10 mg/kg, route oral", "details": "in vivo", "in_short": "as §4"}, "[24]": {"test": "Cmax in rat at 10 mg/kg, po", "format": "ADME, organism-based", "parameters": "dose 10 mg/kg, route oral", "details": "in vivo", "in_short": "as §4"}, "[25]": {"test": "Tmax in cynomolgus monkey at 10 mg/kg, po", "format": "ADME, organism-based, Macaca fascicularis", "details": "in vivo", "in_short": "as §3"}, "Rattus norvegicus [26]": {"system": "Rattus norvegicus", "test": "Toxicity in DIO Sprague-Dawley rat assessed as biliary lesion at 0.03 to 3 mg/kg, po administered once daily for 28 days by histophalogy analysis", "format": "organism-based", "details": "in vivo, 672 h", "in_short": "as §2"}, "[27]": {"test": "Oral bioavailability in dog at 10 mg/kg", "format": "ADME, organism-based, Canis lupus familiaris", "details": "in vivo", "in_short": "as §3"}, "Rattus norvegicus [28]": {"system": "Rattus norvegicus", "test": "Antiobesity activity in DIO Sprague-Dawley rat model assessed as reduction in caloric intake at 0.3 mg/kg, po qd for 28 days relative to vehicle control", "format": "functional", "parameters": "scale not given: the % may be the effect or the level left", "in_short": "as §1"}, "Rattus norvegicus [29]": {"system": "Rattus norvegicus", "test": "Antiobesity activity in DIO Sprague-Dawley rat model assessed as reduction in body weight at 1 mg/kg, po qd for 28 days relative to vehicle control", "format": "functional", "parameters": "scale not given: the % may be the effect or the level left", "in_short": "as §1"}, "[30]": {"test": "Plasma concentration in DIO Sprague-Dawley rat assessed as parent compound level at 3 mg/kg, po for 28 days measured after 24 hrs"}, "[31]": {"test": "Tmax in rat at 10 mg/kg, po", "format": "ADME, organism-based", "details": "in vivo", "in_short": "as §3"}, "[32]": {"test": "Protein binding in rabbit plasma assessed as unbound fraction", "format": "ADME, cell-free, Oryctolagus cuniculus", "in_short": "as §5"}, "Rattus norvegicus [33]": {"system": "Rattus norvegicus", "test": "Antiobesity activity in DIO Sprague-Dawley rat model assessed as reduction in body weight at 0.3 mg/kg, po qd for 28 days relative to vehicle control", "format": "functional", "parameters": "scale not given: the % may be the effect or the level left", "in_short": "as §1"}, "[34]": {"test": "AUC in rat at 10 mg/kg, po", "format": "ADME, organism-based", "details": "in vivo", "in_short": "as §4"}, "Rattus norvegicus [35]": {"system": "Rattus norvegicus", "test": "Antiobesity activity in DIO Sprague-Dawley rat model assessed as reduction in body weight at 0.1 mg/kg, po qd for 28 days relative to vehicle control", "format": "functional", "parameters": "scale not given: the % may be the effect or the level left", "in_short": "as §1"}},
  "data": [
    {"smiles": "COc1cc(-n2cnc3cc(-c4ccc(Cl)cc4)sc3c2=O)ccc1OCC1(OP(=O)(O)O)CC(F)(F)C1", "values": [
      {"measurement": "Activity", "setting": "Rattus norvegicus [1]", "result": "Non-Toxic"},
      {"measurement": "inhibition", "setting": "Rattus norvegicus [2]", "result": "Dose-dependent effect"},
      {"measurement": "concentration at 2 h", "setting": "[3]", "result": 13500, "unit": "nM"},
      {"measurement": "Activity", "setting": "Rattus norvegicus [4]", "result": 7.8, "unit": "%"},
      {"measurement": "Activity", "setting": "Rattus norvegicus [5]", "result": 14.7, "unit": "%"},
      {"measurement": "Tmax", "setting": "[6]", "result": 9.3, "unit": "h"},
      {"measurement": "Cmax", "setting": "[7]", "result": 1200, "unit": "nM"},
      {"measurement": "Ki", "setting": "[8]", "result": 2.92, "unit": "µM"},
      {"measurement": "AUC", "setting": "[9]", "result": 15.3, "unit": "µM·h"},
      {"measurement": "Activity", "setting": "Rattus norvegicus [10]", "result": 6.5, "unit": "%"},
      {"measurement": "Fu", "setting": "[11]", "result": 0.3, "unit": "%"},
      {"measurement": "Activity", "setting": "Rattus norvegicus [12]", "result": 10.5, "unit": "%"},
      {"measurement": "Activity", "setting": "Rattus norvegicus [13]", "result": 1.7, "unit": "%"},
      {"measurement": "Fu", "setting": "[14]", "result": 0.1, "unit": "%"},
      {"measurement": "Fu", "setting": "[15]", "result": 0.4, "unit": "%"},
      {"measurement": "Activity", "setting": "Rattus norvegicus [16]", "result": 14.5, "unit": "%"},
      {"measurement": "solubility", "setting": "[17]", "result": 4, "unit": "µg/mL"},
      {"measurement": "bioavailability", "setting": "[18]", "result": 54, "unit": "%"},
      {"measurement": "bioavailability", "setting": "[19]", "result": 46, "unit": "%"},
      {"measurement": "concentration at 24 h", "setting": "[20]", "result": 1200, "unit": "nM"},
      {"measurement": "concentration at 2 h", "setting": "[21]", "result": 2000, "unit": "nM"},
      {"measurement": "AUC", "setting": "[22]", "result": 87, "unit": "µM·h"},
      {"measurement": "Cmax", "setting": "[23]", "result": 1200, "unit": "nM"},
      {"measurement": "Cmax", "setting": "[24]", "result": 4000, "unit": "nM"},
      {"measurement": "Tmax", "setting": "[25]", "result": 10.7, "unit": "h"},
      {"measurement": "Activity", "setting": "Rattus norvegicus [26]", "result": "Non-Toxic"},
      {"measurement": "bioavailability", "setting": "[27]", "result": 33, "unit": "%"},
      {"measurement": "Activity", "setting": "Rattus norvegicus [28]", "result": 12.8, "unit": "%"},
      {"measurement": "Activity", "setting": "Rattus norvegicus [29]", "result": 6.6, "unit": "%"},
      {"measurement": "concentration at 24 h", "setting": "[30]", "result": 14400, "unit": "nM"},
      {"measurement": "Tmax", "setting": "[31]", "result": 6.7, "unit": "h"},
      {"measurement": "Fu", "setting": "[32]", "result": 0.2, "unit": "%"},
      {"measurement": "Activity", "setting": "Rattus norvegicus [33]", "result": 5, "unit": "%"},
      {"measurement": "AUC", "setting": "[34]", "result": 107, "unit": "µM·h"},
      {"measurement": "Activity", "setting": "Rattus norvegicus [35]", "result": 3.2, "unit": "%"}
    ]}
  ]
}
